System: NCI-H460
Assay: Cytotoxicity against human NCI-H460 cells assessed as reduction in cell viability incubated for 48 hrs by MTT assay
Assay type: functional, cell-based
Details: NCI-H460, 48 h
In short: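 H-460 non-small-cell lung carcinoma cells in RPMI-1640 with 10% FBS and 1% penicillin/streptomycin, used within 28 passages per frozen batch. Seeded at 3.33 × 10^4 cells/mL, adhered 24 h, then treated 48 h. Ten concentrations from 30 μM down by 0.3164-fold serial dilution; 1% DMSO negative control, doxorubicin positive control.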

| SMILES | IC50 |
| --- | --- |
| CCCC[C@@H](C)C[C@@H](C)C(=O)N(C)[C@@H](CC(C)C)C(=O)N[C@H](C(=O)N(C)[C@H](C(=O)N1C[C@@H](O)C[C@H]1C(=O)O)C(C)C)[C@@H](C)OC(C)=O | 0.51 µM |
| CCCC[C@@H](C)C[C@@H](C)C(=O)N(C)[C@@H](CC(C)C)C(=O)N[C@H](C(=O)N[C@H](C(=O)N1CCC[C@H]1C(=O)N1C(=O)C=C[C@@H]1C)C(C)C)[C@@H](C)OC(C)=O | 0.069 µM |
| CCCC[C@@H](C)C[C@@H](C)C(=O)N(C)[C@@H](CC(C)C)C(=O)N[C@H](C(=O)N(C)[C@H](C(=O)N1CCC[C@H]1C(=O)N1C(=O)C=C[C@@H]1C)C(C)C)[C@@H](C)OC(C)=O | 0.91 µM |
| CCCC[C@@H](C)C[C@@H](C)C(=O)N(C)[C@@H](CC(C)C)C(=O)N[C@H](C(=O)N(C)[C@H](C(=O)N1CCC[C@H]1C(=O)N1C(=O)CC[C@@H]1C)C(C)C)[C@@H](C)O | > 30 µM |
| CCCC[C@@H](C)C[C@@H](C)C(=O)N(C)[C@@H](CC(C)C)C(=O)N[C@H](C(=O)N(C)[C@H](C(=O)N1C[C@@H](O)C[C@H]1C(=O)N1C(=O)CC[C@@H]1C)C(C)C)[C@@H](C)O | 2 µM |
| CCCC[C@@H](C)C[C@@H](C)C(=O)N(C)[C@@H](CC(C)C)C(=O)N[C@H](C(=O)N(C)[C@H](C(=O)N1C[C@@H](O)C[C@H]1C(=O)N1C(=O)C=C[C@@H]1C)C(C)C)[C@@H](C)O | 0.075 µM |
| CCCC[C@@H](C)C[C@@H](C)C(=O)N(C)[C@@H](C=C(C)C)C(=O)N[C@H](C(=O)N(C)[C@H](C(=O)N1C[C@@H](O)C[C@H]1C(=O)N1C(=O)C=C[C@@H]1C)C(C)C)[C@@H](C)O | 0.16 µM |
| CCCC[C@@H](C)C[C@@H](C)C(=O)N(C)[C@@H](CC(C)C)C(=O)N[C@H](C(=O)N(C)[C@H](C(=O)N1CCC[C@H]1C(=O)N1C(=O)CC[C@@H]1C)C(C)C)[C@@H](C)OC(C)=O | 5 µM |
| CCCC[C@@H](C)C[C@@H](C)C(=O)N(C)[C@@H](CC(C)C)C(=O)N[C@H](C(=O)N(C)[C@H](C(=O)N1CCC[C@H]1C(=O)N1C(=O)C=C[C@@H]1C)C(C)C)[C@@H](C)O | 0.65 µM |
| CCCC[C@@H](C)C[C@@H](C)C(=O)N(C)[C@@H](CC(C)C)C(=O)N[C@H](C(=O)N(C)[C@H](C(=O)N1C[C@@H](O)C[C@H]1C(=O)N1C(=O)C=C[C@@H]1C)C(C)C)[C@@H](C)OC(C)=O | 0.006 µM |
| CCCC[C@@H](C)C[C@@H](C)C(=O)N(C)[C@@H](C=C(C)C)C(=O)N[C@H](C(=O)N(C)[C@H](C(=O)N1CCC[C@H]1C(=O)N1C(=O)C=C[C@@H]1C)C(C)C)[C@@H](C)OC(C)=O | 1 µM |
| CCCCCC[C@@H](C)C(=O)N(C)[C@@H](CC(C)C)C(=O)N[C@H](C(=O)N(C)[C@H](C(=O)N1C[C@@H](O)C[C@H]1C(=O)N1C(=O)C=C[C@@H]1C)C(C)C)[C@@H](C)OC(C)=O | 0.047 µM |
| CCCC[C@@H](C)C[C@@H](C)C(=O)N(C)[C@@H](CC(C)C)C(=O)N[C@H](C(=O)N(C)[C@H](C(=O)N1C[C@@H](O)C[C@H]1C(=O)N1C(=O)C=C[C@@H]1C)C(C)C)[C@@H](C)OC(=O)CC | 0.2 µM |
| CCCC[C@@H](C)C[C@@H](C)C(=O)N(C)[C@@H](CC(C)C)C(=O)N[C@H](C(=O)N(C)[C@H](C(=O)N1C[C@@H](O)C[C@H]1C(=O)N1C(=O)CC[C@@H]1C)C(C)C)[C@@H](C)OC(C)=O | 2.8 µM |
| CCCC[C@@H](C)C[C@@H](C)C(=O)N(C)[C@@H](C=C(C)C)C(=O)N[C@H](C(=O)N(C)[C@H](C(=O)N1C[C@@H](O)C[C@H]1C(=O)N1C(=O)C=C[C@@H]1C)C(C)C)[C@@H](C)OC(C)=O | 0.037 µM |
| CCCCCC[C@@H](C)C(=O)N(C)[C@@H](CC(C)C)C(=O)N[C@H](C(=O)N(C)[C@H](C(=O)N1CCC[C@H]1C(=O)N1C(=O)C=C[C@@H]1C)C(C)C)[C@@H](C)OC(C)=O | 0.55 µM |
| COc1cccc2c1C(=O)c1c(O)c3c(c(O)c1C2=O)C[C@@](O)(C(=O)CO)C[C@@H]3O[C@H]1C[C@H](N)[C@H](O)[C@H](C)O1 [DOXORUBICIN] | 0.18 µM |

— ChEMBL document CHEMBL4334487, “Cytotoxic Microcolin Lipopeptides from the Marine Cyanobacterium Moorea producens” (J Nat Prod, 2019)
